In brackets after ≈: the same amount, converted by molar mass.
Legend:
Enterococcus faecium = experiment: Antibacterial activity against VanB-resistant Enterococcus faecium; type: functional
Procedure, shortened: (§1)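 Broth microdilution MIC per CLSI guidelines, incubated at 35°C. Cation-adjusted Mueller-Hinton broth for nonfastidious organisms and staphylococci. Streptococci tested in the same broth with 3% lysed horse blood. Anaerobes tested in supplemented Brucella broth inside an anaerobe chamber (5% CO2, 5% H2, 90% N2), read after 48 h. Strains were mainly recent clinical isolates with confirmed identity.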

Corynebacterium sp. = experiment: Antibacterial activity against Corynebacterium sp.; type: functional
Procedure, shortened: (§2)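 Broth microdilution MIC following CLSI guidelines, in cation-adjusted Mueller-Hinton broth containing 3% lysed horse blood, incubated at 35°C. Clinical isolates with identity confirmed. Reported as MIC range, MIC50 and MIC90.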

Moraxella catarrhalis = experiment: Antibacterial activity against beta-lactamase positive Moraxella catarrhalis; type: functional
Citrobacter koseri = experiment: Antibacterial activity against Citrobacter diversus; type: functional
Procedure, shortened: (§3)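 Broth microdilution MIC following CLSI guidelines, in cation-adjusted Mueller-Hinton broth, incubated at 35°C. Recent clinical isolates and reference strains, with identity confirmed by automated and standard microbiological methods. Results reported as MIC range, MIC50 and MIC90.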

Citrobacter freundii = experiment: Antibacterial activity against Citrobacter freundii; type: functional; procedure, shortened: as §3
Klebsiella aerogenes = experiment: Antibacterial activity against Enterobacter aerogenes; type: functional; procedure, shortened: as §3
Enterobacter cloacae = experiment: Antibacterial activity against Enterobacter cloacae; type: functional; procedure, shortened: as §3
Escherichia coli = experiment: Antibacterial activity against Escherichia coli; type: functional; procedure, shortened: as §3
Klebsiella oxytoca = experiment: Antibacterial activity against Klebsiella oxytoca; type: functional; procedure, shortened: as §3
Klebsiella pneumoniae = experiment: Antibacterial activity against beta-lactamase positive Klebsiella pneumoniae; type: functional
Procedure, shortened: (§4)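 MIC by CLSI broth microdilution for nonfastidious organisms, in cation-adjusted Mueller-Hinton broth incubated at 35°C.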

Morganella morganii = experiment: Antibacterial activity against Morganella morganii; type: functional; procedure, shortened: as §3
Proteus vulgaris = experiment: Antibacterial activity against Proteus vulgaris; type: functional; procedure, shortened: as §3
Salmonella typhimurium = experiment: Antibacterial activity against Salmonella enterica serovar Typhimurium; type: functional, Salmonella enterica subsp. enterica serovar Typhimurium; procedure, shortened: as §3
Actinomyces sp. = experiment: Antibacterial activity against Actinomyces sp.; type: functional
[1] = tested on: Peptostreptococcus anaerobius; experiment: Antibacterial activity against Peptostreptococcus anaerobius; type: functional
Procedure, shortened: (§5)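 Anaerobic broth microdilution MIC following CLSI guidelines, in supplemented Brucella broth. Run in an anaerobe chamber under 5% CO2, 5% H2 and 90% N2 at 35°C, and read after 48 h. Reported as MIC range, MIC50 and MIC90.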

Clostridium perfringens = experiment: Antibacterial activity against Clostridium perfringens; type: functional; procedure, shortened: as §1
Clostridioides difficile = experiment: Antibacterial activity against Clostridium difficile; type: functional; procedure, shortened: as §5
[2] = tested on: Bacteroides thetaiotaomicron; experiment: Antibacterial activity against Bacteroides thetaiotaomicron; type: functional; procedure, shortened: as §5
Bacteroides fragilis = experiment: Antibacterial activity against Bacteroides fragilis; type: functional; procedure, shortened: as §5
Staphylococcus aureus [3] = experiment: Antibacterial activity against oxacillin-susceptible Staphylococcus aureus; type: functional; procedure, shortened: as §4
Staphylococcus aureus [4] = experiment: Antibacterial activity against oxacillin-resistant Staphylococcus aureus; type: functional; procedure, shortened: as §1
Staphylococcus aureus [5] = experiment: Antibacterial activity against oxacillin and levofloxacin-resistant Staphylococcus aureus; type: functional; procedure, shortened: as §1
[6] = tested on: Staphylococcus epidermidis; experiment: Antibacterial activity against oxacillin-susceptible Staphylococcus epidermidis; type: functional; procedure, shortened: as §4
[7] = tested on: Staphylococcus epidermidis; experiment: Antibacterial activity against oxacillin-resistant Staphylococcus epidermidis; type: functional; procedure, shortened: as §1
[8] = tested on: Staphylococcus saprophyticus; experiment: Antibacterial activity against Staphylococcus saprophyticus; type: functional; procedure, shortened: as §3
Alloiococcus otitis = experiment: Antibacterial activity against Alloiococcus otitidis; type: functional
Procedure, shortened: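 MIC by broth microdilution following CLSI guidelines, in cation-adjusted Mueller-Hinton broth with 3% lysed horse blood. Incubated at 35°C and read after 48 h. Reported as MIC range, MIC50 and MIC90.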

Streptococcus agalactiae = experiment: Antibacterial activity against Streptococcus agalactiae; type: functional; procedure, shortened: as §2
Streptococcus equinus = experiment: Antibacterial activity against Streptococcus bovis; type: functional
Procedure, shortened: (§6)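 Broth microdilution MIC following CLSI guidelines, in cation-adjusted Mueller-Hinton broth with 3% lysed horse blood. Plates incubated at 35°C. Clinical isolates and reference strains, with identity confirmed by standard microbiological methods.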

Streptococcus pneumoniae = experiment: Antibacterial activity against penicillin-susceptible Streptococcus pneumoniae; type: functional; procedure, shortened: as §1
Anaerococcus prevotii = experiment: Antibacterial activity against Peptostreptococcus prevotii; type: functional; procedure, shortened: as §5
Hoylesella oralis = experiment: Antibacterial activity against Prevotella oralis; type: functional; procedure, shortened: as §5
Streptococcus salivarius = experiment: Antibacterial activity against Streptococcus salivarius; type: functional; procedure, shortened: as §6
[9] = tested on: Parabacteroides distasonis; experiment: Antimicrobial activity against Bacteroides distasonis; type: functional
Procedure, shortened: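 Anaerobic broth microdilution MIC following CLSI guidelines, in supplemented Brucella broth. Incubated at 35°C in a chamber under 5% CO2, 5% H2 and 90% N2. Read after 48 h.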

C[C@H]1NCc2cc(-c3ccc4c(=O)c(C(=O)O)cn(C5CC5)c4c3OC(F)F)ccc21 [GARENOXACIN]
MIC (Enterococcus faecium): 4 µg/mL (≈ 9.38 µM)
MIC50 (Corynebacterium sp.): 0.25 µg/mL (≈ 0.586 µM)
MIC90 (Corynebacterium sp.): 64 µg/mL (≈ 150 µM)
MIC50 (Moraxella catarrhalis): 0.06 µg/mL (≈ 0.141 µM)
MIC90 (Moraxella catarrhalis): 0.06 µg/mL (≈ 0.141 µM)
MIC50 (Citrobacter koseri): 0.125 µg/mL (≈ 0.293 µM)
MIC90 (Citrobacter koseri): 0.25 µg/mL (≈ 0.586 µM)
MIC50 (Citrobacter freundii): 1 µg/mL (≈ 2.35 µM)
MIC90 (Citrobacter freundii): > 64 µg/mL
MIC50 (Klebsiella aerogenes): 2 µg/mL (≈ 4.69 µM)
MIC90 (Klebsiella aerogenes): > 64 µg/mL
MIC50 (Enterobacter cloacae): 0.125 µg/mL (≈ 0.293 µM)
MIC90 (Enterobacter cloacae): 2 µg/mL (≈ 4.69 µM)
MIC50 (Escherichia coli): 0.06 µg/mL (≈ 0.141 µM)
MIC90 (Escherichia coli): 1 µg/mL (≈ 2.35 µM)
MIC50 (Klebsiella oxytoca): 0.125 µg/mL (≈ 0.293 µM)
MIC90 (Klebsiella oxytoca): 2 µg/mL (≈ 4.69 µM)
MIC50 (Klebsiella pneumoniae): 1 µg/mL (≈ 2.35 µM)
MIC90 (Klebsiella pneumoniae): 64 µg/mL (≈ 150 µM)
MIC50 (Morganella morganii): 2 µg/mL (≈ 4.69 µM)
MIC90 (Morganella morganii): 32 µg/mL (≈ 75 µM)
MIC (Proteus vulgaris): 0.25 µg/mL (≈ 0.586 µM)
MIC50 (Salmonella typhimurium): 0.03 µg/mL (≈ 0.0704 µM)
MIC90 (Salmonella typhimurium): 0.125 µg/mL (≈ 0.293 µM)
MIC (Actinomyces sp.): 0.125 µg/mL (≈ 0.293 µM)
MIC [1]: 0.015 µg/mL (≈ 0.0352 µM)
MIC50 (Clostridium perfringens): 0.5 µg/mL (≈ 1.17 µM)
MIC90 (Clostridium perfringens): 1 µg/mL (≈ 2.35 µM)
MIC50 (Clostridioides difficile): 0.5 µg/mL (≈ 1.17 µM)
MIC90 (Clostridioides difficile): 1 µg/mL (≈ 2.35 µM)
MIC50 [2]: 2 µg/mL (≈ 4.69 µM)
MIC90 [2]: 4 µg/mL (≈ 9.38 µM)
MIC50 (Bacteroides fragilis): 0.5 µg/mL (≈ 1.17 µM)
MIC90 (Bacteroides fragilis): 2 µg/mL (≈ 4.69 µM)
MIC50 (Staphylococcus aureus [3]): 0.06 µg/mL (≈ 0.141 µM)
MIC90 (Staphylococcus aureus [3]): 0.06 µg/mL (≈ 0.141 µM)
MIC50 (Staphylococcus aureus [4]): 2 µg/mL (≈ 4.69 µM)
MIC90 (Staphylococcus aureus [4]): 2 µg/mL (≈ 4.69 µM)
MIC50 (Staphylococcus aureus [5]): 2 µg/mL (≈ 4.69 µM)
MIC90 (Staphylococcus aureus [5]): 4 µg/mL (≈ 9.38 µM)
MIC [6]: 0.06 µg/mL (≈ 0.141 µM)
MIC50 [7]: 2 µg/mL (≈ 4.69 µM)
MIC90 [7]: 32 µg/mL (≈ 75 µM)
MIC50 [8]: 0.03 µg/mL (≈ 0.0704 µM)
MIC90 [8]: 0.06 µg/mL (≈ 0.141 µM)
MIC50 (Alloiococcus otitis): ≤ 0.001 µg/mL
MIC90 (Alloiococcus otitis): ≤ 0.001 µg/mL
MIC50 (Streptococcus agalactiae): 0.125 µg/mL (≈ 0.293 µM)
MIC90 (Streptococcus agalactiae): 0.125 µg/mL (≈ 0.293 µM)
MIC50 (Streptococcus equinus): 0.25 µg/mL (≈ 0.586 µM)
MIC90 (Streptococcus equinus): 0.25 µg/mL (≈ 0.586 µM)
MIC50 (Streptococcus pneumoniae): 0.125 µg/mL (≈ 0.293 µM)
MIC90 (Streptococcus pneumoniae): 0.125 µg/mL (≈ 0.293 µM)
MIC (Anaerococcus prevotii): 0.015 µg/mL (≈ 0.0352 µM)
MIC50 (Hoylesella oralis): 0.25 µg/mL (≈ 0.586 µM)
MIC90 (Hoylesella oralis): 1 µg/mL (≈ 2.35 µM)
MIC50 (Streptococcus salivarius): 0.125 µg/mL (≈ 0.293 µM)
MIC90 (Streptococcus salivarius): 0.25 µg/mL (≈ 0.586 µM)
MIC50 [9]: 2 µg/mL (≈ 4.69 µM)
MIC90 [9]: 4 µg/mL (≈ 9.38 µM)

Source: ChEMBL document CHEMBL1147105, “In vitro and in vivo activities of PD 0305970 and PD 0326448, new bacterial gyrase/topoisomerase inhibitors with potent antibacterial activities versus multidrug-resistant gram-positive and fastidious organism groups” (2007)
